The record followed here is ChEMBL document CHEMBL3763021 (Eur J Med Chem, 2016).

Molecules are shown by their SMILES.

Series [1] can be described thus: Inhibition of Sonic-induced hedgehog signalling in mouse NIH3T3 cells after 48 hrs by Gli-luciferase reporter assay. Type of series: cell-based. As to conditions: NIH3T3, 48 h. Summed up: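 NIH3T3 cells stably carrying a Gli-luciferase reporter were kept in DMEM with 10% FBS and 1 µg/mL puromycin, then seeded at 2×10^4 cells/well overnight at 37 °C. Compounds at 0.05–300 nM (8 concentrations) were added in medium with 0.5% FBS and 0.7 µg/mL Sonic Hh agonist, n=4 wells, for 48 h. Readout was the Firefly/Renilla luciferase ratio in lysates.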
In general terms: A reporter such as luciferase makes a cellular process visible.

Series [2] in a line: AUC (0 to t) in Sprague-Dawley rat at 5 mg/kg, po by LC/MS/MS analysis. As to conditions: in vivo. In kind it is ADME, organism-based. The essentials:
(§1)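 Male SD rats, 180–240 g, 3 per compound; single dose of 1 mg/kg iv or 5 mg/kg po, dosing volume 5 mL/kg. Blood was sampled from 2 min to 24 h and centrifuged at 4 °C. Plasma underwent protein precipitation, then LC/MS/MS in SRM mode with an internal standard. Parameters were derived by noncompartmental analysis.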

A short description of series [3]: Mean resident time (0 to t) in Sprague-Dawley rat at 5 mg/kg, po by LC/MS/MS analysis. In kind it is ADME, organism-based. As to conditions: in vivo. Summed up:
as §1

A short description of series [4]: Clearance in Sprague-Dawley rat at 5 mg/kg, po by LC/MS/MS analysis. In kind it is ADME, organism-based. As to conditions: in vivo. The essentials: as §1
Series [5] relates to Rattus norvegicus. The series can be described thus: Apparent volume of distribution in Sprague-Dawley rat at 5 mg/kg, po by LC/MS/MS analysis. The note with it: in vivo.
Series [6] is described as follows: Half life in Sprague-Dawley rat at 5 mg/kg, po by LC/MS/MS analysis. In kind it is ADME, organism-based. The note with it: in vivo. Summed up:
as §1

Series [7] is described as follows: Cmax in Sprague-Dawley rat at 5 mg/kg, po by LC/MS/MS analysis. Type of series: ADME, organism-based. On the set-up: dose 5 mg/kg, route oral. The note with it: in vivo. Summed up: as §1
Series [8] in a line: Oral bioavailability in Sprague-Dawley rat at 5 mg/kg. The note with it: in vivo. In kind it is ADME, organism-based. Summed up:
as §1

Series [9] in a line: Mean resident time (0 to t) in Sprague-Dawley rat at 1 mg/kg, iv by LC/MS/MS analysis. In kind it is ADME, organism-based. As to conditions: in vivo. The essentials:
as §1

Series [10] can be described thus: Clearance in Sprague-Dawley rat at 1 mg/kg, iv by LC/MS/MS analysis. Type of series: ADME, organism-based. As to conditions: in vivo. Summed up: as §1
Series [11] can be described thus: Apparent volume of distribution in Sprague-Dawley rat at 1 mg/kg, iv by LC/MS/MS analysis. The note with it: in vivo.
Series [12] in a line: AUC (0 to t) in Sprague-Dawley rat at 1 mg/kg, iv by LC/MS/MS analysis. Type of series: ADME, organism-based. The note with it: in vivo. Summed up:
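Male SD rats, 3 per compound, 180–240 g, single iv dose at 1 mg/kg, dosing volume 5 mL/kg. Blood sampled at 2, 5, 15, 30 min and 1, 2, 4, 6, 8, 10, 24 h, then centrifuged at 4 °C. Plasma protein-precipitated and analysed by LC/MS/MS in SRM mode with internal standard. AUC(0-t) obtained by noncompartmental analysis.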

A short description of series [13]: Cmax in Sprague-Dawley rat at 1 mg/kg, iv by LC/MS/MS analysis. In kind it is ADME, organism-based. On the set-up: dose 1 mg/kg, route intravenous. As to conditions: in vivo. The essentials:
as §1

The nature of series [14]: Half life in Sprague-Dawley rat at 1 mg/kg, iv by LC/MS/MS analysis. In kind it is ADME, organism-based. As to conditions: in vivo. The essentials: as §1

Usually IC50 stands for the concentration at which inhibition is half-maximal. A lower IC50 goes with inhibition by little substance. In turn, `Cc1ccc(CN(C)C)cc1NC(=O)c1ccc(Nc2nccc(-c3ccc(OC(F)(F)F)cc3)n2)cc1` gave a half-inhibitory concentration (IC50) in [1] of 3.04 nM.
One may read the AUC(0-t) as exposure summed from dosing to a finite time, without extrapolation to infinity. A higher AUC(0-t) goes with high exposure. As usually defined, the MRT last is a mean duration of stay, worked out from the concentration-time curve. A word on the CL/F: it is clearance divided by bioavailability, as obtained after extravascular dosing. The half-life is the time in which the quantity being followed falls by half. Low values mean fast loss, high ones slow loss. Usually Cmax stands for the highest concentration seen after dosing. The compound `Cc1ccc(CN2CCOCC2)cc1NC(=O)c1ccc(Nc2nccc(-c3ccc(OC(F)(F)F)cc3)n2)cn1` had an AUC(0-t) in [2] of 660 ng·h/mL. Also, the midpoint of inhibition in [1], the IC50, lay at 0.69 nM. This compound also gave an MRT last in series [3] of 4.83 h. In addition, in series [4], the CL/F was 123 mL/min/kg. Besides, the “Vd(app)” value in [5] is 59.60185 L/kg. Moreover, in series [6], the half-life was 5.56 h. In addition, in series [7], the Cmax is 137 ng/mL.
In series [1], `Cc1ccc(CN(C)C)cc1NC(=O)c1ccc(Nc2ncc(F)c(-c3ccc(OC(F)(F)F)cc3)n2)cc1` came in with an IC50 of 3.19 nM.
The same measure, in the same setting: for `Cc1ccc(CN2CCCCC2)cc1NC(=O)c1ccc(Nc2nccc(-c3ccc(OC(F)(F)F)cc3)n2)cc1` the value was 2.68 nM.
The term bioavailability denotes dose-corrected exposure relative to a reference, in per cent. Lower therefore signals little systemic uptake. One may read the clearance as a measure of how efficiently the substance is removed, as volume per time. A lower clearance goes with a low capacity for elimination. With `Cc1c(C(=O)Nc2ccc(N3C[C@@H](C)O[C@@H](C)C3)nc2)cccc1-c1ccc(OC(F)(F)F)cc1` [SONIDEGIB], the figures for the AUC(0-t) in [2] and in [12] were 8830 ng·h/mL and 2200 ng·h/mL, respectively. In [1], the IC50 was determined as 5.5 nM. This compound gave a bioavailability in series [8] of 80.6%. For the same compound, the mean residence time (MRT last) in series [3] came out at 5.4 h; in [9], 1.58 h. The compound also showed a clearance in [10] of 7.69 mL/min/kg. The CL/F in series [4] is 9.72 mL/min/kg. Further, the Vd in series [11] was 0.955 L/kg. Besides, in series [5], the “Vd(app)” value turned out to be 3.40593 L/kg. For the same compound, the half-life in [6] is 4.01 h; in series [14] it was 1.43 h. Besides, the results for the Cmax in series [13] and in series [7] were 1930 ng/mL and 1400 ng/mL, respectively.
On to `CCN(CC)Cc1ccc(C)c(NC(=O)c2ccc(Nc3nccc(-c4ccc(OC(F)(F)F)cc4)n3)cc2)c1`, for which the IC50 in series [1] amounted to 2.31 nM.
With `Cc1ccc(CN2CCOCC2)cc1NC(=O)c1ccc(Nc2ncc(F)c(-c3ccc(OC(F)(F)F)cc3)n2)nc1`, the 50% inhibitory concentration (IC50) in series [1] turned out to be 0.78 nM. Moreover, the MRT last in [9] was found to be 1.98 h. This compound also showed a clearance in series [10] of 26.4 mL/min/kg. For the same compound, the Vd in [11] was 4.62 L/kg. This compound also returned an area under the curve AUC(0-t) in series [12] of 625 ng·h/mL. In addition, the Cmax in series [13] came out at 770 ng/mL. This compound showed a half-life in [14] of 2.02 h.
The compound `Cc1ccc(CN2CCCC2)cc1NC(=O)c1ccc(Nc2ncc(F)c(-c3ccc(OC(F)(F)F)cc3)n2)cc1` displayed an IC50 in series [1] of 5.16 nM.
On the same count and under the same terms, for `Cc1ccc(CN2CCCCC2)cc1NC(=O)c1ccc(Nc2ncc(F)c(-c3ccc(OC(F)(F)F)cc3)n2)cc1` the value was 3.12 nM.
